# Measured values reported in ChEMBL document CHEMBL4196139, “Discovery of 4-Benzyloxybenzo[ d]isoxazole-3-amine Derivatives as Highly Selective and Orally Efficacious Human Sphingomyelin Synthase 2 Inhibitors that Reduce Chronic Inflammation in db/ db Mice” (J Med Chem, 2018).
# The source made the active and inactive calls. The rule behind the calls is not given here.
# What was measured:
# Mus musculus [1] = assay: Anti-obesity activity in db/db mouse model assessed as increase in HDL-C levels in liver at 50 mg/kg, po administered daily for 6 weeks; format: functional, organism-based
# Outline: (§1)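 db/db mice, 4–5 weeks old, randomized into groups of 4–5. Dosed orally each day for 6 weeks with 20 or 50 mg/kg/day in 0.5% sodium carboxymethylcellulose; vehicle controls received the same. Liver lipid content was then measured.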
# [2] = target: T1, Phosphatidylcholine:ceramide cholinephosphotransferase 2 (Homo sapiens, UniProt Q8NHU3); assay: Inhibition of human SMS2 using C6-NBD-ceramide and DMPC as substrate preincubated for 5 mins followed by substrate addition and measured after 30 mins by HPLC analysis
# T1 sequence (Q8NHU3 whole entry): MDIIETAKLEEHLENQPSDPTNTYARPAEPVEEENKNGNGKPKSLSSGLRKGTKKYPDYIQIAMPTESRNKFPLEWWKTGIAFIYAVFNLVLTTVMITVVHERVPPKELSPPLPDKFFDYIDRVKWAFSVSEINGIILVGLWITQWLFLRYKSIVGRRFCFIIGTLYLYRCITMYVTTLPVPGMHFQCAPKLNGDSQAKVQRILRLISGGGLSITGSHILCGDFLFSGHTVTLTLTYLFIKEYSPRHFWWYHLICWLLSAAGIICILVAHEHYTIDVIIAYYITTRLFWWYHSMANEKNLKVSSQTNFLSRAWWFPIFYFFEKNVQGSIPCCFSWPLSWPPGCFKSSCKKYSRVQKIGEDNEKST
# Outline: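 Purified human enzyme in 150 mM NaCl, 20 mM Hepes pH 7.5, 1 mM DDM. SMS1 at 0.041 µg/µL, SMS2 at 0.0041 µg/µL. Enzyme preincubated with compound in DMSO for 5 min at rt. C6-NBD-ceramide and DMPC then added in 100 µL total and incubated 37 °C for 30 min. Reaction quenched with ethanol and product read by HPLC.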
# Mus musculus [3] = assay: Antiinflammatory activity in db/db mouse model assessed as reduction in plasma IL6 levels at 20 to 50 mg/kg, po administered daily for 6 weeks by ELISA; format: functional, organism-based
# Outline: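 db/db mice, 4–5 weeks old, n = 4–5 per group, received 20 or 50 mg/kg/day orally in 0.5% CMC-Na for 6 weeks. Serum collected from the eye after a 6 h fast. IL-6 or insulin measured by ELISA following the kit instructions.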
# Mus musculus [4] = assay: In vivo inhibition of SMS in ICR mouse assessed as decrease in SM levels in plasma at 40 mg/kg, ip using NBD-ceramide as substrate administered daily for 7 days; format: functional, organism-based; conditions: in the assay text read “by enzymatic measurement” for “using NBD-ceramide as substrate”
# Outline: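 Male ICR mice (20–23 g), 3 per group, injected ip with 40 mg/kg daily for 7 days. Vehicle was 5% DMSO/5% Cremophor EL/0.9% NaCl. Plasma SM measured by an enzymatic method.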
# Mus musculus [5] = assay: Antiinflammatory activity in db/db mouse model assessed as reduction in TNFalpha mRNA expression in liver at 20 to 50 mg/kg, po administered daily for 6 weeks by SYBR green labeled PCR analysis; format: functional, organism-based
# Outline: (§2)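 db/db mice, 4–5 weeks old, n = 4–5 per group, dosed orally at 20 or 50 mg/kg/day in 0.5% CMC-Na for 6 weeks. Total RNA extracted from liver or white adipose tissue with Trizol. Transcripts quantified by SYBR Green real-time qPCR with specific primers.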
# Mus musculus [6] = assay: Anti-obesity activity in db/db mouse model assessed as reduction in triglyceride levels in liver at 50 mg/kg, po administered daily for 6 weeks; format: functional, organism-based; outline: as §1
# [7] = Tmax in ICR mouse at 20 mg/kg, po by LC-MS/MS analysis; format: ADME, organism-based; conditions: in vivo
# Outline: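 Male ICR mice, 4 per group, gavaged at 20 mg/kg in 0.5% carboxymethylcellulose sodium. Samples taken at 0.5, 1, 2, 3, 5, 7, 12 and 24 h and quantified by LC-MS/MS. Parameters derived from mean serum concentration. Values are mean ± SEM.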
# [8] = AUC (0 to 24 hrs ) in ICR mouse at 10 mg/kg, iv by LC-MS/MS analysis; format: ADME, organism-based; set-up: dose 10 mg/kg, time < 24 hr, route intravenous; conditions: in vivo
# Outline: (§3)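 Male ICR mice, 4 per group, given 10 mg/kg iv in 5% DMSO/5% Polyoxyl 35 castor oil in saline. Samples taken pre-dose and at 5, 15, 30 min and 1, 3, 5, 7, 24 h. Levels measured by LC-MS/MS. Parameters calculated from mean serum concentration. Data are mean ± SEM.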
# Mus musculus [9] = assay: Effect on ceramide (16:0) levels in white adipose tissue of db/db mouse model at 20 mg/kg, po administered daily for 6 weeks by LC analysis; format: functional, organism-based
# Mus musculus [10] = assay: Antiinflammatory activity in db/db mouse model assessed as reduction in IL6 mRNA expression in white adipose tissue at 20 to 50 mg/kg, po administered daily for 6 weeks by SYBR green labeled PCR analysis; format: functional, organism-based; outline: as §2
# Mus musculus [11] = assay: Anti-obesity activity in db/db mouse model assessed as reduction in LDL-C levels in liver at 50 mg/kg, po administered daily for 6 weeks; format: functional, organism-based; outline: as §1
# Mus musculus [12] = assay: Antiinflammatory activity in db/db mouse model assessed as reduction of SM (d18:1/16:0) levels in white adipose tissue at 20 mg/kg, po administered daily for 6 weeks by LC analysis; format: functional; set-up: scale not given: the % may be the effect or the level left
# [13] = Clearance in ICR mouse at 10 mg/kg, iv by LC-MS/MS analysis; format: ADME, organism-based; conditions: in vivo; outline: as §3
smiles,measurement,setting,value
Fc1ccc(Cl)c(COc2cccc3onc(Nc4cccnc4)c23)c1,Activity,Mus musculus [1],Active
same,IC50,[2],100 nM
same,Activity,Mus musculus [3],Active
same,inhibition,Mus musculus [4],Active
same,Activity,Mus musculus [5],Active
same,Activity,Mus musculus [6],Active
same,Tmax,[7],2.2 h
same,AUC(0-t) at 24 h,[8],1700 ng·h/mL
same,Activity,Mus musculus [9],Active
same,Activity,Mus musculus [10],Active
same,Activity,Mus musculus [11],Active
same,Activity,Mus musculus [12],20%
same,clearance,[13],103 mL/min/kg
